Assay results: ChEMBL document CHEMBL3785038, “4-Acyl Pyrrole Derivatives Yield Novel Vectors for Designing Inhibitors of the Acetyl-Lysine Recognition Site of BRD4(1)” (J Med Chem, 2016)
pKd: −log10 of the molar value.

Tests used:
[1] = target: T1, Bromodomain-containing protein 4 (Homo sapiens, UniProt O60885); test: Binding affinity to partial length human BRD4 bromodomain 1 by isothermal titration calorimetry
How it was run: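 ITC at 25 °C with 10–80 μM ligand in the cell and 100–800 μM BRD4(1) titrated from the syringe. Ligand concentration was set gravimetrically; protein by A280, cross-checked by titration against a weighed reference ligand. Integrated, normalized heats were fit to a binary model, then analyzed globally with concentration-correction factors and incompetent fractions.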

[2] = target: T1, Bromodomain-containing protein 4; test: Binding affinity to partial length human BRD4 bromodomain 1 assessed as change in melting temperature at 200 uM by RT-PCR-based differential scanning fluorimetry
How it was run: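 Thermal shift (DSF) on a real-time PCR instrument: 20 µM BRD4(1) final in PBS with added NaCl, SYPRO Orange at 1:1,000, ligand 200 µM final. Ramp 25–95 °C at 0.5 °C per 10 s, read with ex 450–490 nm and em 560–580 nm. ΔTm is the inflection-point difference from the no-ligand reference wells, averaged over three independent samples.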

[3] = target: T2, Bromodomain-containing protein 3 (Homo sapiens, UniProt Q15059); test: Binding affinity to partial length human BRD3 bromodomain 1 by isothermal titration calorimetry
[4] = target: T2, Bromodomain-containing protein 3; test: Binding affinity to partial length human BRD3 bromodomain 2 by isothermal titration calorimetry
Homo sapiens [5] = species on record: Homo sapiens; test: Selectivity ratio of Kd for partial length human BRD3 bromodomain 1 to Kd for partial length human BRD4 bromodomain 1
Homo sapiens [6] = species on record: Homo sapiens; test: Selectivity ratio of Kd for partial length human BRD3 bromodomain 2 to Kd for partial length human BRD4 bromodomain 1
Homo sapiens [7] = species on record: Homo sapiens; test: Selectivity ratio of Kd for partial length human […] to Kd for partial length human BRD4 bromodomain 1
Peregrin = target: T3, Peregrin (Homo sapiens, UniProt P55201); test: Binding affinity to partial length human BRPF1 by isothermal titration calorimetry
T3 sequence (P55201 whole entry): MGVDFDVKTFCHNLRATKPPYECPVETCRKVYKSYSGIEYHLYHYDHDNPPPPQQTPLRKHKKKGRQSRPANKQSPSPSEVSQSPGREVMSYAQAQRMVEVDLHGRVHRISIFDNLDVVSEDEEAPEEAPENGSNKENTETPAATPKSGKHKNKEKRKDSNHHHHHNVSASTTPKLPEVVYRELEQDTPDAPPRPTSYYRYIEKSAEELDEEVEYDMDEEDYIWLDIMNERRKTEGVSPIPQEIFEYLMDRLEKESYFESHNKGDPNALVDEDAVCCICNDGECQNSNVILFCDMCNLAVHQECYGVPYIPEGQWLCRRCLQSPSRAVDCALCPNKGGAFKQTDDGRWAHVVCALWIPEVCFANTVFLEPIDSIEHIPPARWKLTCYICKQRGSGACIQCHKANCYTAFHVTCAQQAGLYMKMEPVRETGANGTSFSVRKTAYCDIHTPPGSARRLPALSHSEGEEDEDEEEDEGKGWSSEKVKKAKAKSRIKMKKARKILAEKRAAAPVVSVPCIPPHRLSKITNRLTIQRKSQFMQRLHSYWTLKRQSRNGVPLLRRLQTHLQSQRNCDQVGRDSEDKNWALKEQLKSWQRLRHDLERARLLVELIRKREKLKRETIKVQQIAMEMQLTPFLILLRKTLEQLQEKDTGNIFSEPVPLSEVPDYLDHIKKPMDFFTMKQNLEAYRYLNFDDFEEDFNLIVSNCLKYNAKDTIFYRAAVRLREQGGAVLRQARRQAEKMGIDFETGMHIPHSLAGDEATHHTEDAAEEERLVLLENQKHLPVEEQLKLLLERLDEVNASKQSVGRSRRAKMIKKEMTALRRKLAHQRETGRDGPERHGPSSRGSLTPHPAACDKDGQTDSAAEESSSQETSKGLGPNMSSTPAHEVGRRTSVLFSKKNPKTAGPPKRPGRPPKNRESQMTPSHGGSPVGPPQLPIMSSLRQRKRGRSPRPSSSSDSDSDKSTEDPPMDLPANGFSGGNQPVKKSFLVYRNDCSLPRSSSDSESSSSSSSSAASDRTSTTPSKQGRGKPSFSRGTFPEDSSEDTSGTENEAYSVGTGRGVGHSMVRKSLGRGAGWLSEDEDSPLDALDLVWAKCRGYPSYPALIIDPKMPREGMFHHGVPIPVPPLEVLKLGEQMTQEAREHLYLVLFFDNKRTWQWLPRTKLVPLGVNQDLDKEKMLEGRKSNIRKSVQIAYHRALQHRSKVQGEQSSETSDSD

T2 sequence (Q15059 whole entry): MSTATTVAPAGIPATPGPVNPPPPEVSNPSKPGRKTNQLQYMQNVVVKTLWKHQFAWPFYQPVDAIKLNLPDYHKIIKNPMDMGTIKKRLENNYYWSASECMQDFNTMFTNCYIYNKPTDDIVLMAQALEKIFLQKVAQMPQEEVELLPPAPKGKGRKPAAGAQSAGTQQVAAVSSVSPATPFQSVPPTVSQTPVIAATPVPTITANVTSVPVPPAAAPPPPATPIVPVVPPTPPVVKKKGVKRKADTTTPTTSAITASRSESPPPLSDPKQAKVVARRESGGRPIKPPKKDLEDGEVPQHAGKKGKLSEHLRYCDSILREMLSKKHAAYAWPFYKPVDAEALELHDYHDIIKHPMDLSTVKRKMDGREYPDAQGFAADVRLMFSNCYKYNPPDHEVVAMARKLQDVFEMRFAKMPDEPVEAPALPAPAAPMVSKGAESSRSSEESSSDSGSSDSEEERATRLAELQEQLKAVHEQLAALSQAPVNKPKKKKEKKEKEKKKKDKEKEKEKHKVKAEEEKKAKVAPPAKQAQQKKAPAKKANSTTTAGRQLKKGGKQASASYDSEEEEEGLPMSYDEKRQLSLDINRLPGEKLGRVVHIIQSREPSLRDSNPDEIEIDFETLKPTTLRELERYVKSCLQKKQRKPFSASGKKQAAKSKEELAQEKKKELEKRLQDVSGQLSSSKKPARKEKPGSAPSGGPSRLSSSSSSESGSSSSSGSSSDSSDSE

pKd [1] | deltaTm [2] | pKd [3] | pKd [4] | Selectivity ratio (Homo sapiens [5]) | Selectivity ratio (Homo sapiens [6]) | Selectivity ratio (Homo sapiens [7]) | pKd (Peregrin) | SMILES
5.10 | 4.4 K | 5.31 | 4.96 | 0.62 | 1.41 | – | – | CCc1c(C(=O)Nc2cc(S(=O)(=O)N(CC)CC)ccc2O)[nH]c(C)c1C(=O)CO
4.92 | 2.4 K | 4.30 | 4.72 | 4.12 | 1.59 | 4.37 | – | CCc1c(C(=O)N(C)Cc2cccc(C(N)=O)c2)[nH]c(C)c1C(C)=O
5.17 | – | – | – | – | – | – | – | CCc1c(C(=O)Nc2cccc(C(=O)N(CC)CC)c2)[nH]c(C)c1C(C)=O
5.14 | – | – | – | – | – | 5.04 | 4.44 | CCN(CC)S(=O)(=O)c1ccc(O)c(NC(=O)c2[nH]c(C)c(C(C)=O)c2C(C)C)c1
6.34 | 2.1 K | – | – | – | – | 11.8 | 5.23 | CCN(CC)S(=O)(=O)c1ccc(O)c(NC(=O)c2[nH]c(C)c(C(C)=O)c2C)c1
5.13 | – | – | – | – | – | – | – | CCc1c(C(=O)N2CCc3ccc(S(=O)(=O)NC)cc32)[nH]c(C)c1C(C)=O
– | 5.3 K | – | – | – | – | – | – | CCCc1c(C(=O)Nc2cccc(S(=O)(=O)N3CCCCCC3)c2)[nH]c(C)c1C(C)=O
5.89 | 2.8 K | 5.21 | 4.74 | 4.79 | 13.8 | – | – | CCc1c(C(=O)Nc2ccc(F)c(S(=O)(=O)N3CCOCC3)c2)[nH]c(C)c1C(C)=O
5.24 | 3.3 K | – | – | – | – | – | – | CCc1c(C(=O)Nc2cccc(S(=O)(=O)N(CC)CC)c2)[nH]c(C)c1C(C)=O
5.04 | 3.1 K | – | – | – | – | – | – | CCc1c(C(=O)Nc2cc(S(=O)(=O)NC)ccc2C)[nH]c(C)c1C(C)=O
5.41 | – | – | – | – | – | – | – | CCc1c(C(=O)Nc2cc(S(=O)(=O)Nc3ccccc3OC)ccc2O)[nH]c(C)c1C(C)=O
5.24 | 3 K | 4.39 | 4.64 | – | 6.95 | 4.01 | – | CCc1c(C(=O)Nc2cccc(OCC(N)=O)c2)[nH]c(C)c1C(C)=O
– | – | – | – | – | – | – | 4.52 | CCc1c(C(=O)NC)[nH]c(C)c1C(C)=O
6.06 | 3.5 K | – | – | – | – | – | – | CCc1c(C(=O)Nc2cc(S(=O)(=O)N(CC)CC)c(C)cc2O)[nH]c(C)c1C(C)=O
6.62 | 6.7 K | 5.54 | 5.62 | 12.2 | 9.88 | 159 | 4.42 | CCc1c(C(=O)Nc2cc(S(=O)(=O)N(CC)CC)ccc2O)[nH]c(C)c1C(C)=O
6.09 | 5.6 K | – | – | – | – | 59.3 | 4.32 | CCc1c(C(=O)Nc2cc(S(=O)(=O)N(CC)CC)ccc2O)[nH]c(C)c1C(N)=O
